From ChEMBL document CHEMBL1629577, “Activity of T-705 in a hamster model of yellow fever virus infection in comparison with that of a chemically related compound, T-1106” (Antimicrob Agents Chemother, 2009) come the findings set out here.

The source made the active and inactive calls. No cut-off for these calls is given here.

For data set [1], the system named is Syrian golden hamster. Put plainly: Toxicity in syrian golden hamster infected with 10^2 CCID50 Yellow fever virus Jimenez assessed as weight change at 400 mg/kg/day, po administered twice daily for 8 days started 5 day post viral infection. It counts as organism-based, Mesocricetus auratus. Also noted: route oral. The settings on record: in vivo.
Data set [2] has as its system Syrian golden hamster. Nature of the data set: Toxicity in syrian golden hamster infected with 10^2 CCID50 Yellow fever virus Jimenez assessed as weight change at 400 mg/kg/day, po administered twice daily for 8 days started 2 day post viral infection. It counts as organism-based, Mesocricetus auratus. Also noted: route oral. The settings on record: in vivo.
Data set [3] deals with Syrian golden hamster. Put plainly: Toxicity in syrian golden hamster infected with 10^2 CCID50 Yellow fever virus Jimenez assessed as weight change at 200 mg/kg/day, po administered twice daily for 8 days started 4 hrs prior to viral infection relative to control. The class given is organism-based, Mesocricetus auratus. Also noted: route oral. To be noted: in vivo.
Data set [4] deals with Syrian golden hamster. Nature of the data set: Toxicity in syrian golden hamster infected with 10^2 CCID50 Yellow fever virus Jimenez assessed as weight change at 400 mg/kg/day, po administered twice daily for 8 days started 4 day post viral infection. It counts as organism-based, Mesocricetus auratus. Also noted: route oral. To be noted: in vivo.
Data set [5] relates to Syrian golden hamster. Nature of the data set: Toxicity in syrian golden hamster infected with 10^2 CCID50 Yellow fever virus Jimenez assessed as weight change at 400 mg/kg/day, po administered twice daily for 8 days started 1 day post viral infection. It counts as organism-based, Mesocricetus auratus. Set-up: route oral. The settings on record: in vivo.
Data set [6] relates to Syrian golden hamster. Nature of the data set: Toxicity in syrian golden hamster infected with 10^2 CCID50 Yellow fever virus Jimenez assessed as weight change at 400 mg/kg/day, po administered twice daily for 8 days started 4 hrs prior to viral infection relative to control. To be noted: in vivo. The class given is organism-based, Mesocricetus auratus. Set-up: route oral.

The test system of data set [7] is Syrian golden hamster. Nature of the data set: Toxicity in syrian golden hamster assessed as number of animals alive at 400 mg/kg/day, po BID administered for 8 days. It counts as organism-based, Mesocricetus auratus. The settings on record: in vivo, 192 h. Set-up: route oral. The method, boiled down: (§1)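 Uninfected toxicity-control hamsters, three per group, were dosed p.o. in 0.4% carboxymethyl cellulose twice daily, 12 h apart, for 8 days. Deaths were recorded daily. Body weights were taken at 0, 3 and 6 dpi.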

For data set [8], the system named is Syrian golden hamster. Put plainly: Toxicity in syrian golden hamster assessed as weight change at 400 mg/kg/day, po BID administered for 8 days. Set-up: route oral. It counts as organism-based, Mesocricetus auratus. To be noted: in vivo, 192 h. In short, it runs like this:
as §1

Data set [9] has as its system Syrian golden hamster. Nature of the data set: Toxicity in syrian golden hamster infected with 10^2 CCID50 Yellow fever virus assessed as weight change in surviving animals at 400 mg/kg/day, po BID administered for 8 days started 5 days post viral challenge. To be noted: in vivo. The class given is organism-based, Mesocricetus auratus. Also noted: route oral.
Data set [10] can be described thus: Selectivity index, ratio of CC50 for African green monkey vero cells to EC90 for Yellow fever virus 17D. It counts as toxicity, cell-based. The settings on record: read-out: Selectivity Index. The method, boiled down: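 SI was calculated as the CC50 in uninfected Vero cells divided by the EC90 from the YFV 17D virus yield reduction assay in Vero cells.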

Data set [11] has as its system Syrian golden hamster. Put plainly: Toxicity in syrian golden hamster infected with 10^2 CCID50 Yellow fever virus Jimenez assessed as weight change at 400 mg/kg/day, po administered twice daily for 8 days started 3 day post viral infection. It counts as organism-based, Mesocricetus auratus. To be noted: in vivo. Set-up: route oral.
The test system of data set [12] is Syrian golden hamster. Nature of the data set: Toxicity in syrian golden hamster infected with 10^2 CCID50 Yellow fever virus assessed as weight change in surviving animals at 400 mg/kg/day, po BID administered for 8 days started 4 days post viral challenge. The class given is organism-based, Mesocricetus auratus. Also noted: route oral. The settings on record: in vivo.

Data set [13] concerns Syrian golden hamster. Put plainly: Toxicity in syrian golden hamster infected with 10^2 CCID50 Yellow fever virus Jimenez assessed as weight change at 100 mg/kg/day, po administered twice daily for 8 days started 4 hrs prior to viral infection. The settings on record: in vivo. Set-up: route oral. The class given is organism-based, Mesocricetus auratus.
In data set [14] the test system is Syrian golden hamster. Put plainly: Toxicity in syrian golden hamster infected with 10^2 CCID50 Yellow fever virus assessed as weight change in non surviving animals at 400 mg/kg/day, po BID administered for 8 days started 4 days post viral challenge. Also noted: route oral. The settings on record: in vivo. The class given is organism-based, Mesocricetus auratus.

The subject of data set [15] is Syrian golden hamster. Put plainly: Toxicity in syrian golden hamster infected with 10^2 CCID50 Yellow fever virus assessed as weight change in non surviving animals at 400 mg/kg/day, po BID administered for 8 days started 5 days post viral challenge. It counts as organism-based, Mesocricetus auratus. Also noted: route oral. The settings on record: in vivo.
Data set [16] can be described thus: Cytotoxicity against African green monkey Vero cells by luciferase-based cell viability assay. To be noted: chlorocebus sabaeus. The method, boiled down:
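Uninfected Vero cells exposed to compound were assayed for ATP content by luminescence (Cell-Titer Glo) to derive the CC50.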

The test system of data set [17] is Yellow fever virus. Nature of the data set: Antiviral activity against 10^2 CCID50 Yellow fever virus Jimenez infected in syrian golden hamster assessed as serum ALT level at 10 mg/kg/day, po administered twice daily for 8 days started 4 hrs prior to viral infection. It counts as functional.
Data set [18] deals with Yellow fever virus. Put plainly: Antiviral activity against 10^2 CCID50 Yellow fever virus Jimenez infected in syrian golden hamster assessed as mean day of death […] at 50 mg/kg/day, po administered twice daily for 8 days started 4 hrs prior to viral infection relative to control. The class given is functional.
In data set [19] the test system is Yellow fever virus. Nature of the data set: Antiviral activity against Yellow fever virus 17D infected in African green monkey Vero cells assessed as reduction in virus yield. The class given is functional. In short, it runs like this:
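Virus yield reduction in Vero cells infected with YFV 17D after compound exposure, with progeny virus titred by CCID50. The EC90 was averaged over separate experiments.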

Data set [20] deals with Yellow fever virus. Nature of the data set: Antiviral activity against 10^2 CCID50 Yellow fever virus Jimenez infected in syrian golden hamster assessed as serum survival of animal at 50 mg/kg/day, po administered twice daily for 8 days started 4 hrs prior to viral infection. The class given is functional, organism-based.
For data set [21], the system named is Yellow fever virus. Nature of the data set: Antiviral activity against Yellow fever virus 17D infected in African green monkey Vero cells assessed as inhibition of virus induced cytopathic effect by microscopic analysis. It counts as functional, cell-based. On the technique in general: Protection from cytopathic effect is a common read-out in antiviral testing.

Data set [22] deals with Syrian golden hamster. Put plainly: Toxicity in syrian golden hamster infected with 10^2 CCID50 Yellow fever virus Jimenez assessed as weight change at 10 mg/kg/day, po administered twice daily for 8 days started 4 hrs prior to viral infection relative to control. The settings on record: in vivo. It counts as organism-based, Mesocricetus auratus. Set-up: route oral.
For data set [23], the system named is Yellow fever virus. Nature of the data set: Antiviral activity against Yellow fever virus 17D infected in African green monkey Vero cells assessed as inhibition of virus induced cytopathic effect by luciferase reporter gene assay. It counts as functional, cell-based.
Data set [24] has as its system Yellow fever virus. Put plainly: Antiviral activity against 10^2 CCID50 Yellow fever virus Jimenez infected in syrian golden hamster assessed as reduction in viral titer in liver at 32 mg/kg/day administered twice daily for 8 days started 6 days post infection by quantitative RT-PCR analysis. It counts as functional.
The subject of data set [25] is Syrian golden hamster. Nature of the data set: Toxicity in syrian golden hamster infected with 10^2 CCID50 Yellow fever virus Jimenez assessed as weight change at 32 mg/kg/day, po administered twice daily for 8 days started 4 hrs prior to viral infection relative to control. The class given is organism-based, Mesocricetus auratus. Set-up: route oral. To be noted: in vivo.

The test system of data set [26] is Yellow fever virus. Nature of the data set: Antiviral activity against 10^2 CCID50 Yellow fever virus Jimenez infected in syrian golden hamster assessed as serum survival of animal at 32 mg/kg/day, po administered twice daily for 8 days started 4 hrs prior to viral infection. It counts as functional, organism-based.
The test system of data set [27] is Yellow fever virus. Put plainly: Antiviral activity against 10^2 CCID50 Yellow fever virus Jimenez infected in syrian golden hamster assessed as mean day of death […] at 10 mg/kg/day, po administered twice daily for 8 days started 4 hrs prior to viral infection relative to control. The class given is functional.
For data set [28], the system named is Yellow fever virus. Nature of the data set: Antiviral activity against Yellow fever virus 17D infected in African green monkey Vero cells assessed as inhibition of virus induced cytopathic effect […] by NR dye uptake assay. The class given is functional, cell-based.
Data set [29] relates to Yellow fever virus. Nature of the data set: Antiviral activity against 10^2 CCID50 Yellow fever virus Jimenez infected in syrian golden hamster assessed as serum ALT level at 32 mg/kg/day, po administered twice daily for 8 days started 4 hrs prior to viral infection. It counts as functional.
The subject of data set [30] is Yellow fever virus. Put plainly: Antiviral activity against 10^2 CCID50 Yellow fever virus Jimenez infected in syrian golden hamster assessed as mean day of death […] at 32 mg/kg/day, po administered twice daily for 8 days started 4 hrs prior to viral infection relative to control. The class given is functional.
In data set [31] the test system is Yellow fever virus. Put plainly: Antiviral activity against Yellow fever virus 17D infected in African green monkey Vero cells assessed as time required for inhibition of viral replication at 6400 uM up to 12 hrs post-viral infection. It counts as functional, cell-based.

A word on the CC50: it is the concentration at which the toxic effect on the cells reaches its halfway point. In the case of `NC(=O)c1nc(F)c[nH]c1=O` [FAVIPIRAVIR], the Activity in the data set with Syrian golden hamster [1] was -4.5 g; in the data set on Syrian golden hamster [2], 0 g; in the data set with Syrian golden hamster [3], 2.2 g; in the data set on Syrian golden hamster [4], -3 g; with Syrian golden hamster [5], -0.3 g; in the data set on Syrian golden hamster [6], 5.2 g. Besides, the Activity entry is recorded as “Non-toxic” with Syrian golden hamster [7]; 5.3 g with Syrian golden hamster [8]; -2.8 g in the data set with Syrian golden hamster [9]; -4.1 g with Syrian golden hamster [11]; 2.2 g in the data set with Syrian golden hamster [12]; -2.9 g with Syrian golden hamster [13]. The Activity in the data set with Syrian golden hamster [14] was -18.5 g; in the data set on Syrian golden hamster [15], -7.3 g. Moreover, the selectivity ratio in [10] is above 19. The compound further displayed a CC50 in data set [16] above 6370 µM.

The term EC90 denotes the concentration needed for an effect of 90%. For orientation: EC50 means the midpoint of the concentration-response curve. For the compound `NC(=O)c1ncn([C@@H]2O[C@H](CO)[C@@H](O)[C@H]2O)n1` [RIBAVIRIN], the Activity in the data set with Yellow fever virus [17] is reported as 103 IU/L; in the data set with Syrian golden hamster [22], 2.4 g. Further, the Time with Yellow fever virus [18] is above 21 days. The EC90 in the data set with Yellow fever virus [19] turned out to be 690 µM. For the same compound, the outcome with Yellow fever virus [20] was Active. For the same compound, in the data set on Yellow fever virus [21], the EC50 was found to be 28 µM. For the same compound, the selectivity ratio in data set [10] was above 6. Moreover, the CC50 in [16] was above 4100 µM.

As to `NC(=O)c1nccn([C@@H]2O[C@H](CO)[C@@H](O)[C@H]2O)c1=O`, the EC50 worked out at 2630 µM in the data set with Yellow fever virus [23], 1080 µM with Yellow fever virus [21] and 1800 µM with Yellow fever virus [28]. Also, the EC90 in the data set with Yellow fever virus [19] came out at 1110 µM. The Activity came to 85 IU/L in the data set on Yellow fever virus [24], 0.2 g in the data set with Syrian golden hamster [25] and 154 IU/L in the data set with Yellow fever virus [29]. Also, the result in the data set on Yellow fever virus [26] and with Yellow fever virus [31] was Active. The Time in the data set with Yellow fever virus [27] is 8 days; with Yellow fever virus [30], above 21 days. In addition, the selectivity ratio in data set [10] is above 3.6. Further, the CC50 in data set [16] was above 4000 µM.
